According to ChEMBL document CHEMBL1144697, “9-cyano-1-azapaullone (cazpaullone), a glycogen synthase kinase-3 (GSK-3) inhibitor activating pancreatic beta cell protection and replication” (J Med Chem, 2008):
The source made the active and inactive calls. The calls are words filed in the database; no cut-off is given here.

What was measured:
[1] = target: Glycogen synthase kinase-3 (Homo sapiens, UniProt P49840+P49841); test: Inhibition of GSK3alpha/beta in pig brain; set-up: species or system Sus scrofa; conditions: target entry is the homologue from another species
[2] = target: Cyclin-dependent kinase 5/CDK5 activator 1 (Homo sapiens, UniProt Q00535); test: Inhibition of recombinant CDK5/p25 expressed in Escherichia coli
Cyclin-dependent kinase 5/CDK5 activator 1, sequence (Q00535 whole entry): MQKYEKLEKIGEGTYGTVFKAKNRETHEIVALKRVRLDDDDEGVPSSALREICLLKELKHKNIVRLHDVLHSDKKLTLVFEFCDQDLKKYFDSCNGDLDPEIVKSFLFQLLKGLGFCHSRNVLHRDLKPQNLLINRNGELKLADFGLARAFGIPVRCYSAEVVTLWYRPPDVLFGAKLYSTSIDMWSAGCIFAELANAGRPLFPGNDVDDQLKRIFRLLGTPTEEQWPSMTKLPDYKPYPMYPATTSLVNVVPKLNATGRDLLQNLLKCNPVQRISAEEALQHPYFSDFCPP
Cyclin-dependent kinase 5/CDK5 activator 1, sequence (Q15078 whole entry, further chain): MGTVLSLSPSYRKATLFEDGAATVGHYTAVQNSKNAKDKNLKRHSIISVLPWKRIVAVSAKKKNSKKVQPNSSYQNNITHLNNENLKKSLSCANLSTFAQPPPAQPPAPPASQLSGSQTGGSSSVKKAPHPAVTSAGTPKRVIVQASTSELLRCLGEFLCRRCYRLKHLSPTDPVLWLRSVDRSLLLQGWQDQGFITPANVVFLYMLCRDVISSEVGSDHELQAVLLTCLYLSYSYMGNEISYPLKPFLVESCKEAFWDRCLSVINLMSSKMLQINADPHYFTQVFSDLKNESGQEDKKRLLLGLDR

[3] = Inhibition of starfish CDK1/cyclin B; set-up: species or system Asteroidea
Summary of the method: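 Kinase inhibition assays at 15 µM final ATP, run in triplicate.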

Pancreatic beta cell [4] = test: Stimulation of rat primary beta cell replication at 5 uM; assay type: functional
Summary of the method: (§1)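 Isolated rat islets incubated with compound for 72 h, then disaggregated and spotted onto slides. Cells double-immunostained for C-peptide and Ki-67. Replication scored as % Ki-67+ among C-peptide+ cells, compared with untreated islets.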

[5] = Activation of Pax4 RNA expression in rat INS-1E cells at 10 uM after 4 hrs relative to control; assay type: functional, cell-based
Summary of the method: (§2)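 Compound added to INS-1E cells for 4 h or 24 h. Pax4 and cyclophilin B transcripts quantified by qRT-PCR. Reported as fold change versus vehicle-treated control, with the control level set to 1. Mean of triplicates ± SD.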

[6] = Activation of Pax4 RNA expression in rat INS-1E cells at 10 uM after 24 hrs relative to control; assay type: functional, cell-based; summary of the method: as §2
[7] = Activation of cyclophilin B gene expression in rat INS-1E cells at 10 uM after 4 hrs relative to control; assay type: functional, cell-based; summary of the method: as §2
[8] = Activation of cyclophilin B gene expression in rat INS-1E cells at 10 uM after 24 hrs relative to control; assay type: functional, cell-based; summary of the method: as §2
INS-1E [9] = test: Protection against glucose and palmitate-induced toxicity in rat INS-1E cells after 24 hrs; assay type: functional, cell-based
Summary of the method: (§3)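 INS-1E cells treated with compound over a concentration range, with or without 0.3 mM BSA-coupled palmitate plus 25 mM glucose for 24 h. Viability/metabolic activity measured as an indirect readout of mitochondrial energy production. At least four wells per point; representative of ≥3 independent studies.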

[10] = Activation of Pax4 RNA expression in rat INS-1E cells at 1 uM after 4 hrs relative to control; assay type: functional, cell-based; summary of the method: as §2
[11] = Activation of Pax4 RNA expression in rat INS-1E cells at 1 uM after 24 hrs relative to control; assay type: functional, cell-based; summary of the method: as §2
[12] = Activation of cyclophilin B gene expression in rat INS-1E cells at 1 uM after 4 hrs relative to control; assay type: functional, cell-based; summary of the method: as §2
[13] = Activation of cyclophilin B gene expression in rat INS-1E cells at 1 uM after 24 hrs relative to control; assay type: functional, cell-based; summary of the method: as §2
INS-1E [14] = test: Inhibition of glucose and palmitate-induced apoptosis in rat INS-1E cells by DNA fragmentation assay; assay type: functional, cell-based
Summary of the method: (§4)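 INS-1E cells preincubated 1 h with compound (µM), then exposed to toxic high glucose/palmitate for 24 h. Apoptosis read as cytosolic DNA fragments or caspase activity, as fold change versus untreated control ± SD. At least four wells per point; Student's t test against glucose/palmitate alone.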

INS-1E [15] = test: Inhibition of glucose and palmitate-induced apoptosis in rat INS-1E cells by caspase activity assay; assay type: functional, cell-based; summary of the method: as §4
INS-1E [16] = test: Stimulation of rat INS-1E cell replication assessed as BrdU incorporation; assay type: functional, cell-based
Summary of the method: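 INS-1E cells exposed to compound at various concentrations for 24 h. Replication measured as BrdU incorporation, given as fold increase versus untreated cells ± SD. At least four wells per point, two independent studies, Student's t test.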

[17] = Activation of Pax4 RNA expression in rat beta cells at 2 uM after 4 hrs relative to control; assay type: functional, cell-based; conditions: Pancreatic beta cell
Summary of the method: (§5)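 Primary rat islets exposed to compound for 4 h. Pax4 and cyclophilin B expression measured by qRT-PCR as fold change versus vehicle-treated control (set to 1). Triplicates, mean ± SD.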

[18] = Activation of cyclophilin B gene expression in rat beta cells at 2 uM after 4 hrs relative to control; assay type: functional, cell-based; conditions: Pancreatic beta cell; summary of the method: as §5
SH-SY5Y = test: Inhibition of GSK3 in human SHSY5Y cells assessed as beta-casein phosphorylation level in presence of MG132; assay type: cell-based; conditions: in the assay text read “beta-catenin” for “beta-casein”
Summary of the method: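 Nearly confluent SH-SY5Y cells in DMEM with 10% FCS were co-treated with compound across a concentration range plus 2 µM MG132, DMSO ≤1% final. Phospho-β-catenin (Ser33/Ser37/Thr41) measured by ELISA and expressed as % of cells given MG132 alone (100%).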

INS-1E [19] = test: Protection against glucose and palmitate-induced toxicity in rat INS-1E cells at 0.3 uM after 24 hrs; assay type: functional, cell-based; summary of the method: as §3
INS-1E [20] = test: Protection against glucose and palmitate-induced toxicity in rat INS-1E cells at 2 uM after 24 hrs; assay type: functional, cell-based; summary of the method: as §3
INS-1E [21] = test: Suppression of metabolic activity in rat INS-1E cells at 1 uM; assay type: functional, cell-based; summary of the method: as §3
[22] = Inhibition of glucose and palmitate-induced apoptosis in rat INS-1E cells at 2 uM by DNA fragmentation assay; assay type: functional; set-up: scale not given: the % may be the effect or the level left; summary of the method: as §4
[23] = Inhibition of glucose and palmitate-induced apoptosis in rat INS-1E cells at 2 uM by caspase activity assay; assay type: functional; set-up: scale not given: the % may be the effect or the level left; summary of the method: as §4
Pancreatic beta cell [24] = test: Stimulation of rat primary beta cell replication at 0.5 uM; assay type: functional; summary of the method: as §1
Pancreatic beta cell [25] = test: Stimulation of rat primary beta cell replication at 2 uM; assay type: functional; summary of the method: as §1

Compound	IC50 [1] [µM]	IC50 [2] [µM]	IC50 [3] [nM]	further results
N#Cc1ccc2c(c1)-c1[nH]c3ccc(C#N)cc3c1CC(=O)N2	0.028	0.73	120	–
Cn1c2c(c3ccccc31)CC(=O)Nc1ccncc1-2	0.4	> 10	8000	–
O=C1Cc2c(n(-c3ccccc3)c3ccccc23)-c2ncccc2N1	> 10	> 10	> 10000	–
O=C1Cc2c(oc3ccc(Cl)cc23)-c2ccccc2N1	> 10	> 10	> 10000	–
N#Cc1ccc2[nH]c3c(c2c1)CC(=O)Nc1ccncc1-3	0.021	0.032	31	–
Cc1cnc(-c2cnc(NCCNc3ccc(C#N)cn3)nc2-c2ccc(Cl)cc2Cl)[nH]1 [LADUVIGLUSIB]	–	–	–	Activity (Pancreatic beta cell [4]): 2.5; Fold change [5]: 0.78; Fold change [6]: 0.76; Fold change [7]: 1.31; Fold change [8]: 1.12
COc1ccc2[nH]c3c(c2c1)CC(=O)Nc1ccncc1-3	0.39	0.4	200	–
CCn1c2c(c3ccccc31)CC(=O)Nc1ccncc1-2	0.8	> 10	3800	–
O=C1Nc2cc(Br)ccc2/C1=C1/Nc2ccccc2/C1=N\O	–	–	–	Fold change [10]: 1.02; Fold change [11]: 0.81; Fold change [12]: 1.04; Fold change [13]: 1.2
O=C1Cc2c(n(Cc3ccccc3)c3ccccc23)-c2ncccc2N1	2.1	> 10	> 10000	–
O=C1Cc2c(oc3ccccc23)-c2ccccc2N1	> 10	> 10	> 10000	–
O=C1Cc2c(n3c4c(cccc24)CC3)-c2ncccc2N1	0.41	> 10	> 10000	–
O=C1Cc2c(n(Cc3ccccc3)c3ccccc23)-c2cnccc2N1	0.41	> 10	> 10000	–
O=C1Cc2c([nH]c3ccc(Br)cc23)-c2ccccc2N1 [KENPAULLONE]	–	–	–	Activity (SH-SY5Y): Dose-dependent effect
O=C1Cc2c([nH]c3ccc(Br)cc23)-c2ncccc2N1 [AZAKENPAULLONE]	–	–	2000	–
CCn1c2c(c3ccccc31)CC(=O)Nc1cccnc1-2	13	> 10	> 10000	–
O=C1Cc2c(oc3ccc(Br)cc23)-c2ccccc2N1	> 10	> 10	> 10000	–
O=C1Cc2c([nH]c3ccc(C(F)(F)F)cc23)-c2cnccc2N1	0.013	0.12	190	–

More lines, main results first:

IC50 [1] [µM]	IC50 [2] [µM]	Compound	IC50 [3] [nM]	further results
0.051	0.26	O=C1Cc2c([nH]c3ccc(F)cc23)-c2cnccc2N1	1200	–
0.8	100	O=C1Cc2c([nH]c3cc(Cl)cc(Cl)c23)-c2ncccc2N1	> 30000	–
0.063	> 10	O=C1Cc2c([nH]c3ccc(Cl)cc23)-c2ncccc2N1	> 10000	–
1	3	Cn1c2c(c3ccccc31)CC(=O)Nc1cccnc1-2	> 10000	–
0.025	6	O=C1Cc2c([nH]c3ccc(I)cc23)-c2ncccc2N1	1000	Activity (INS-1E [9]): Active
100	30	O=C1Cc2c([nH]c3ccc(C(=O)O)cc23)-c2ncccc2N1	2200	–
1.4	5	O=C1Cc2c([nH]c3ccc(O)cc23)-c2ncccc2N1	4000	–
0.08	3	O=C1Cc2c([nH]c3ccc(F)cc23)-c2ncccc2N1	4500	Activity (INS-1E [9]): Active; Activity (INS-1E [14]): Active; Activity (INS-1E [15]): Active; Activity (INS-1E [16]): Dose-dependent effect; Fold change [5]: 0.97; Fold change [6]: 0.45; Fold change [7]: 1.14; Fold change [8]: 0.97
0.018	0.21	O=C1Cc2c([nH]c3ccc(Cl)cc23)-c2cnccc2N1	120	–
0.8	4	COc1ccc2[nH]c3c(c2c1)CC(=O)Nc1cccnc1-3	2000	–
1.8	> 10	O=C1Cc2c([nH]c3c(F)cc(F)cc23)-c2ncccc2N1	> 10000	–
0.008	0.3	N#Cc1ccc2[nH]c3c(c2c1)CC(=O)Nc1cccnc1-3 [CAZPAULLONE]	500	Fold change [17]: 2.4; Fold change [18]: 0.73; Activity (SH-SY5Y): Dose-dependent effect; Activity (INS-1E [9]): Active; Activity (INS-1E [19]): Active; Activity (INS-1E [20]): Active; Activity (INS-1E [21]): Active; Activity (INS-1E [14]): Active; Activity (INS-1E [15]): Active; Activity [22]: >50%; Activity [23]: >50%; Activity (INS-1E [16]): Dose-dependent effect; Activity (Pancreatic beta cell [24]): 2.5; Activity (Pancreatic beta cell [25]): inactive; Fold change [10]: 4.87; Fold change [11]: 0.56; Fold change [12]: 1.11; Fold change [13]: 1.42
0.12	2	N#Cc1cc(I)c2[nH]c3c(c2c1)CC(=O)Nc1cccnc1-3	410	–
0.052	0.18	O=C1Cc2c([nH]c3ccc(Br)cc23)-c2cnccc2N1	110	–
0.008	10	O=C1Cc2c([nH]c3ccc(C(F)(F)F)cc23)-c2ncccc2N1	1650	Activity (SH-SY5Y): Dose-dependent effect; Activity (INS-1E [9]): Active; Activity (INS-1E [14]): Active; Activity (INS-1E [15]): Active; Activity (INS-1E [16]): Dose-dependent effect; Fold change [5]: 0.72; Fold change [6]: 0.61; Fold change [7]: 1.2; Fold change [8]: 1.3
0.8	9	O=C1Cc2c([nH]c3ccccc23)-c2ncccc2N1	7000	–
3.8	10	N#Cc1ccc2[nH]c3c(c2c1)CC(=O)Nc1ccc(Br)nc1-3	–	–
0.13	> 10	Cc1ccc2[nH]c3c(c2c1)CC(=O)Nc1cccnc1-3	8000	–
